In ChEMBL document CHEMBL2390834, “Structure-activity relationships for ferriprotoporphyrin IX association and β-hematin inhibition by 4-aminoquinolines using experimental and ab initio methods” (Bioorg Med Chem, 2013):

Experiments:
Ferriprotoporphyrin IX = experiment: Binding affinity to ferriprotoporphyrin 9 at pH 7.5 by UV-vis spectrophotometric analysis in presence of 40% DMSO
Summary of the method: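 Association constant (log K) with Fe(III)PPIX measured by spectrophotometric titration in 40% aqueous (v/v) DMSO, pH 7.5, using a previously described method without modification.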

[1] = Inhibition of beta-hematin formation after 60 mins by colorimetric assay relative to Fe(3)PP9; assay type: functional
Summary of the method: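 4.5 M acetate drives β-hematin formation. Leftover Fe(III)PPIX is then reacted with 5% aqueous pyridine to give a low-spin bis-pyridyl complex, read colorimetrically. Prior method used unmodified; result reported as BHIA₅₀ (50% inhibitory activity).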

Plasmodium falciparum = experiment: Antimalarial activity against chloroquine-sensitive Plasmodium falciparum NF54 by [3H]hypoxanthine incorporation assay; assay type: functional, organism-based
Summary of the method: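 Chloroquine-sensitive NF54 P. falciparum parasites grown in vitro; growth measured by [³H]-hypoxanthine incorporation, essentially as in earlier work; IC50 in nM.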

log K (Ferriprotoporphyrin IX)	IC50 (Plasmodium falciparum)	SMILES	IA50 [1]
4.6		CCN(CC)CCNc1ccnc2cc(F)ccc12	9.7 equiv
4.32		CNc1ccnc2cc([N+](=O)[O-])ccc12	5.5 equiv
4.24		COc1ccc2c(N)ccnc2c1	15.6 equiv
3.44		Nc1ccc2c(N)ccnc2c1	> 20 equiv
4.99		CCN(CC)CCNc1ccnc2cc(Br)ccc12	4.4 equiv
4.38	66 nM	NCCNc1ccnc2ccccc12	10.6 equiv
3.76		NC(=O)c1ccc2c(N)ccnc2c1	10.3 equiv
4.01		CNc1ccnc2cc(C)ccc12	11.1 equiv
4.83		CCN(CC)CCNc1ccnc2cc(OC)ccc12	> 20 equiv
4.86		CCN(CC)CCNc1ccnc2cc(C)ccc12	17 equiv
4.04		CNc1ccnc2cc(N)ccc12	> 20 equiv
3.83		Nc1ccnc2ccccc12	10 equiv
4.67		CCN(CC)CCNc1ccnc2cc(C(F)(F)F)ccc12	8 equiv
4.62		CNc1ccnc2cc(Cl)ccc12	5.7 equiv
4.75		CCN(CC)CCNc1ccnc2ccccc12	> 20 equiv
4.18		CNc1ccnc2cc(C(F)(F)F)ccc12	5 equiv
4.57		Nc1ccnc2cc([N+](=O)[O-])ccc12	5.7 equiv
3.92		CNc1ccnc2ccccc12	14.9 equiv

log K (Ferriprotoporphyrin IX)	IC50 (Plasmodium falciparum)	SMILES	IA50 [1]
4.47	20 nM	N#Cc1ccc2c(NCCN)ccnc2c1	6.3 equiv
4.65		CCN(CC)CCNc1ccnc2cc([N+](=O)[O-])ccc12	3.1 equiv
4.7	8.6 nM	NCCNc1ccnc2cc(C(F)(F)F)ccc12	5.4 equiv
4.35		CCN(CC)CCNc1ccnc2cc(N)ccc12	> 20 equiv
4.47		COc1ccc2c(NCCN)ccnc2c1	10.6 equiv
4.42		CNc1ccnc2cc(C#N)ccc12	4.5 equiv
4.48	747 nM	NCCNc1ccnc2cc([N+](=O)[O-])ccc12	5.3 equiv
3.43		CNc1ccnc2cc(C(N)=O)ccc12	10.1 equiv
4.35	37 nM	Cc1ccc2c(NCCN)ccnc2c1	10.3 equiv
5.1	4.6 nM	NCCNc1ccnc2cc(Cl)ccc12	5.4 equiv
4.41		Nc1ccnc2cc(C(F)(F)F)ccc12	5.6 equiv
5.02		CCN(CC)CCNc1ccnc2cc(I)ccc12	2.8 equiv
5.81		CCN(CC)CCNc1ccnc2cc(Cl)ccc12	2.2 equiv
3.71		CNc1ccnc2cc(OC)ccc12	10.4 equiv
4.32		N#Cc1ccc2c(N)ccnc2c1	6.1 equiv
4.17		Cc1ccc2c(N)ccnc2c1	10.8 equiv
5.01		Nc1ccnc2cc(Cl)ccc12	5.8 equiv
